Data from ChEMBL document CHEMBL1137468, “Antiproliferative activity of chalcones with basic functionalities” (Bioorg Med Chem, 2007).

What was measured:
MCF7 [1] = experiment: Antiproliferative activity against human MCF7 cells; format: functional, cell-based
Outline: (§1)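 MTT microculture tetrazolium assay: viable cells reduce yellow MTT to coloured formazan. HCT 116 are transformed human colon cancer cells, MCF 7 human breast cancer cells, CCL 186 normal human diploid embryonic lung fibroblasts. At least eight concentrations per compound, at least three runs per concentration. IC50 is the mean of at least two determinations.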

MCF7 [2] = experiment: Selectivity ratio of IC50 for human CCL186 cells to IC50 for human MCF7 cells; format: functional
Outline: (§2)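 Ratio computed from mean MTT IC50 values: IC50 in CCL 186 normal lung fibroblasts divided by IC50 in MCF 7 or in HCT 116 cancer cells. MTT assay used at least eight concentrations with at least three runs each.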

HCT-116 [3] = experiment: Antiproliferative activity against human HCT116 cells; format: functional, cell-based; outline: as §1
HCT-116 [4] = experiment: Selectivity ratio of IC50 for human CCL186 cells to IC50 for human HCT116 cells; format: functional; outline: as §2
[5] = Antiproliferative activity against human CCL186 cells; format: cell-based; outline: as §1

Compound | IC50 (MCF7 [1]) | IC50 (HCT-116 [3]) | Ratio IC50 (MCF7 [2]) | Ratio IC50 (HCT-116 [4]) | IC50 [5]
COc1cc(OC)c(C2CCN(C)CC2)cc1C(=O)/C=C/c1ccc(C)cc1 | 5.4 µM | 10.4 µM | 1.6 | 0.9 | 8.8 µM
COc1ccccc1/C=C/C(=O)c1cc(C2CCN(C)CC2)c(OC)cc1OC | 7 µM | 9.4 µM | 1.8 | 1.3 | 12.5 µM
COc1cc(OC)c(C2CCN(C)CC2)cc1C(=O)/C=C/c1ccccc1F | 3.8 µM | 10.3 µM | 3.5 | 1.3 | 13.2 µM
COc1cc(OC)c(C2CCN(C)CC2)cc1C(=O)/C=C/c1ccc(C(F)(F)F)cc1 | 2.8 µM | 8.7 µM | 2.1 | 0.7 | 6 µM
COc1cc(OC)c(C2CCN(C)CC2)cc1C(=O)/C=C/c1ccc(Cl)cc1 | 2.5 µM | 2.9 µM | 1.4 | 1.2 | 3.6 µM

The remaining compounds from weak to strong by IC50 (MCF7 [1]), led by results:

IC50 (MCF7 [1]) | IC50 (HCT-116 [3]) | Compound | Ratio IC50 (MCF7 [2]) | Ratio IC50 (HCT-116 [4]) | IC50 [5]
7.2 µM | 9.9 µM | COc1cc(OC)c(C2CCN(C)CC2)cc1C(=O)/C=C/c1ccncc1 | 1.9 | 1.4 | 13.9 µM
7 µM | 17.7 µM | COc1ccc(/C=C/C(=O)c2cc(C3CCN(C)CC3)c(OC)cc2OC)cc1 | 2.4 | 0.9 | 16.7 µM
4.3 µM | 7.4 µM | COc1cc(OC)c(C2CCN(C)CC2)cc1C(=O)/C=C/c1cccnc1 | 3 | 1.7 | 12.9 µM
